Key:
[1] = tested on: PC3 (AR−) androgen-insensitive human prostate adenocarcinoma cells; assay: MTT antiproliferative activity assay on PC3 cells; format: cell-based; details: 48 h, read-out: IC50 (concentration of drug inhibiting cell growth by 50%), PC3 (AR−)
[2] = tested on: LNCaP (AR+) androgen-sensitive human prostate adenocarcinoma cells; assay: MTT antiproliferative activity assay on LNCaP cells; format: cell-based
recombinant CYP3A4 = recombinant CYP3A4 (Homo sapiens, UniProt P08684); assay: Equilibrium spectral titration of recombinant CYP3A4; format: binding; details: for high spin content: estimated at the end of equilibrium titrations relative to azamulin-bound CYP3A4 (100% high-spin conversion); for Kd: read-out: S50, ligand concentration at half-saturation (equivalent to Kd), 0.1 M phosphate buffer, pH 7.4; for Kd / nH, Hill coefficient: sigmoidal fittings to titration plots, mean of three ± SD
Sequence of recombinant CYP3A4 (P08684 whole entry): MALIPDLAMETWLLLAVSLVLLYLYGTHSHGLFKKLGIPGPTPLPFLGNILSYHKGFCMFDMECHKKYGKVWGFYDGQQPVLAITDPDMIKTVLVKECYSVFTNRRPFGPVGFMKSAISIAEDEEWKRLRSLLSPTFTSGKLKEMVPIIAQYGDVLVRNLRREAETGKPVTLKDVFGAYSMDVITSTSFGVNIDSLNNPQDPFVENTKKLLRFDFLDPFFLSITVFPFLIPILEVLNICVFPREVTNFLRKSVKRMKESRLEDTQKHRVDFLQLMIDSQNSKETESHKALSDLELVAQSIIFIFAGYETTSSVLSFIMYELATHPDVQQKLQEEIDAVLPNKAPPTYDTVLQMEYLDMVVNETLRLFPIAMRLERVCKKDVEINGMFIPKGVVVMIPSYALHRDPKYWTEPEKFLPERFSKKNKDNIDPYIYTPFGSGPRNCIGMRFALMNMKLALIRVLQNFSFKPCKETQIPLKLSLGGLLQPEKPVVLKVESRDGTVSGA
In short: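 Codon-optimized full-length human CYP3A4 (1.5–2 μM) in 0.1 M phosphate buffer, pH 7.4, with 20% glycerol and 1 mM dithiothreitol, at ambient temperature. DMSO-dissolved ligand added in small aliquots (final solvent <2%). Titration plots were built from difference absorbance spectra. Sigmoidal fits gave S50 (half-saturation ligand concentration, equivalent to Kd) and Hill coefficient; hyperbolic fits gave Kd.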

Structure (SMILES) | high spin content (recombinant CYP3A4) [%] | Kd (recombinant CYP3A4) [µM] | nH, Hill coefficient (recombinant CYP3A4) | other results
CC(=O)O[C@]1(C(C)=O)CC[C@H]2[C@@H]3C=C(Cl)C4=CC(=O)[C@@H]5C[C@@H]5[C@]4(C)[C@H]3CC[C@@]21C [CPA, cyproterone acetate, reference compound] | – | – | – | IC50 [1]: 84.3 µM; IC50 ([2]; Homo sapiens, LNCaP/AR, 48 h, read-out: IC50 (concentration of drug inhibiting cell growth by 50%), LNCaP (AR+)): 40.7 µM
C=CC[C@]1(O)CC[C@H]2[C@@H]3CCC4=CC(=O)CC[C@]4(C)[C@H]3CC[C@@]21C [Compound 10, 17α-allyl-androst-4-en-3-one-17β-ol] | 70 ± 2 | 22 ± 4 | 1.52 ± 0.02 | –
C[C@]12CCC(=O)C=C1CC[C@@H]1[C@@H]2CC[C@@]2(C)[C@H]1CC[C@@]2(O)C/C=C/C[C@]1(O)CC[C@H]2[C@@H]3CCC4=CC(=O)CC[C@]4(C)[C@H]3CC[C@@]21C [Compound 11, ((E)-17,17’-(but-2-ene-1,4-diyl))bis(androst-4-en-3-one-17β-ol)] | 92 ± 4 | – | – | fold higher affinity for CYP3A4 compared to 15 (recombinant CYP3A4; ratio of Kd): 40 fold; fold more potent than the reference drug CPA ([2]; LNCaP (AR+) cells, ratio of IC50): ~ 3.5 times; fold more potent on AR+ LNCaP than AR− PC3 cells ([2]; ratio of IC50 PC3 / LNCaP): ~ 3.7 times
C=CC[C@]1(O)CC[C@H]2[C@@H]3CC[C@H]4CC(=O)CC[C@]4(C)[C@H]3CC[C@@]21C [Compound 14, 17α-allyl-androst-3-one-17β-ol] | 71 ± 3 | 17 ± 2 | 1.76 ± 0.06 | –
C[C@]12CCC(=O)C[C@@H]1CC[C@@H]1[C@@H]2CC[C@@]2(C)[C@H]1CC[C@@]2(O)C/C=C/C[C@]1(O)CC[C@H]2[C@@H]3CC[C@H]4CC(=O)CC[C@]4(C)[C@H]3CC[C@@]21C [Compound 15, ((E)-17,17’-(but-2-ene-1,4-diyl))bis(androst-3-one-17β-ol)] | 33 ± 3 | – | – | –
